A short description of series [1]: Genotoxicity in CHO-WBL cells assessed as chromosome aberration at 90 to 397.1 ug/ml measured after 20 hrs in absence of S9 fraction by Giemsa staining based. The class given is toxicity, cell-based, Cricetulus griseus. As to conditions: chinese hamster, dose 90-397.1 µg/ml. An outline of the steps: (§1)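 CHO-WBL cells in McCoy's 5A with 10% FBS, seeded 20-24 h before treatment. Compound in DMSO, with or without serum-free S-9 mix. Treatment either 3 h, then HBSS wash and 17 h further culture, or 20 h; harvest at 20 h from treatment start. Colcemid 0.1 μg/mL for the final 2 h, hypotonic KCl, methanol:acetic acid fixation, Giemsa stain. 300 metaphases per concentration (150 per duplicate flask) scored.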

The target in a further series is Cytochrome P450 2C9 (Homo sapiens, UniProt P11712). The series can be described thus: Inhibition of CYP2C9 in human liver microsomes after 20 mins by LC-MS/MS analysis. The class given is ADME. (Liver microsomes are vesicles of endoplasmic reticulum, rich in cytochrome P450 enzymes.)
Series [2] can be described thus: Toxicity in Mycobacterium tuberculosis H37Rv infected Balb/c mouse assessed as change in body weight at 100 mg/kg/day, po administered via gavage 5 times per week for 3 weeks starting from 10 days post-infection (reference value: 21.29 +/- 0.84 g). It counts as organism-based. As to conditions: in vivo, 504 h, time 21 day.
Series [3] can be described thus: Genotoxicity in CHO-WBL cells assessed as chromosome aberration at 20 to 150 ug/ml incubated for 3 hrs followed by compound washout and measured after 17 hrs in presence of S9 fraction by Giemsa staining based. The conditions noted are these: chinese hamster, s9, 3 h, dose 20-150 µg/ml. It counts as toxicity, subcellular, Cricetulus griseus. In outline: as §1
The nature of series [4]: Genotoxicity in CHO-WBL cells assessed as chromosome aberration at 20 to 150 ug/ml incubated for 3 hrs followed by compound washout and measured after 17 hrs in absence of S9 fraction by Giemsa staining based. It counts as toxicity, cell-based, Cricetulus griseus. The conditions noted are these: chinese hamster, dose 20-150 µg/ml. An outline of the steps:
as §1

Series [5] in a line: Toxicity in female Sprague-Dawley rat assessed as effect on food consumption at 50 to 450 mg/kg/day, po administered for 4 weeks measured at 1 week interval. It counts as organism-based. As to conditions: in vivo, 672 h, dose 50-450 mg/kg/day. In outline:
(§2)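 SD rats, 6-7 weeks old (96 in total), split into vehicle, 50, 150 and 450 mg/kg/day groups of 12 females and 12 males each, given oral doses once daily for 4 weeks, then 2 weeks of recovery. Mortality, body weight, food intake, eyes, urine and neuropsychic signs were observed. Organ and bone marrow histopathology was done on 8 rats per sex per group after the last dose and on the remaining 4 per sex after 14 days of recovery.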

A short description of series [6]: Toxicity in female Sprague-Dawley rat assessed as histopathological changes at 50 to 450 mg/kg/day, po administered for 4 weeks measured post last dose. The class given is organism-based. As to conditions: in vivo, 672 h, dose 50-450 mg/kg/day. In outline: as §2
The nature of series [7]: Toxicity in female Sprague-Dawley rat assessed as mortality at 50 to 450 mg/kg/day, po administered for 4 weeks followed by 2 week recovery period. It counts as organism-based. As to conditions: in vivo, 672 h, dose 50-450 mg/kg/day. In outline: as §2
Series [8] is described as follows: Toxicity in male Sprague-Dawley rat assessed as body weight loss at 50 to 450 mg/kg/day, po administered for 4 weeks followed by 2 week recovery period measured at 1 week interval. It counts as organism-based. The conditions noted are these: in vivo, 672 h, dose 50-450 mg/kg/day. An outline of the steps: as §2
Series [9] can be described thus: Toxicity in male Sprague-Dawley rat assessed as effect on food consumption at 50 to 450 mg/kg/day, po administered for 4 weeks measured at 1 week interval. The class given is organism-based. The conditions noted are these: in vivo, 672 h, dose 50-450 mg/kg/day.
A short description of series [10]: Toxicity in male Sprague-Dawley rat assessed as ophthalmic changes at 50 to 450 mg/kg/day, po administered for 4 weeks measured within 7 days of post last dose. The class given is organism-based. As to conditions: in vivo, 672 h, dose 50-450 mg/kg/day.
The nature of series [11]: Toxicity in male Sprague-Dawley rat assessed as ophthalmic changes at 50 to 450 mg/kg/day, po administered for 4 weeks measured post last dose. It counts as organism-based. As to conditions: in vivo, 672 h, dose 50-450 mg/kg/day.
Series [12] can be described thus: Toxicity in male Sprague-Dawley rat assessed as change in white blood cell count at 50 mg/kg/day, po administered for 4 weeks followed by 2 week recovery period (Rvb =6.12 +/- 1.10 10^9/L). The class given is organism-based. The conditions noted are these: in vivo, 672 h. In outline:
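SD rats aged 6-7 weeks, 24 per group (12 female, 12 male): vehicle, 50, 150 or 450 mg/kg/day given orally once daily for 4 weeks, then 2-week recovery. 8 per sex per group dissected after the last dose and 4 per sex after 14-day recovery. Hematology included WBC count, reported as mean ± SD (n = 12), compared with vehicle.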

Series [13] in a line: Toxicity in female Sprague-Dawley rat assessed as change in red blood cell count at 50 mg/kg/day, po administered for 4 weeks followed by 2 week recovery period (Rvb =7.32 +/- 0.20 10^12/L). The class given is organism-based. The conditions noted are these: in vivo, 672 h.
Series [14] is described as follows: Toxicity in male Sprague-Dawley rat assessed as change in platelet count at 50 mg/kg/day, po administered for 4 weeks followed by 2 week recovery period (Rvb =1077 +/- 117 10^9/L). It counts as organism-based. The conditions noted are these: in vivo, 672 h.
Series [15] in a line: Toxicity in female Sprague-Dawley rat assessed as change in mean platelet volume at 50 mg/kg/day, po administered for 4 weeks followed by 2 week recovery period (Rvb =7.1 +/- 0.5 fL). The class given is organism-based. The conditions noted are these: in vivo, 672 h.
Series [16] in a line: Toxicity in female Sprague-Dawley rat assessed as change in mean corpuscular volume at 50 mg/kg/day, po administered for 4 weeks followed by 2 week recovery period (Rvb =56.1 +/- 0.8 fL). It counts as organism-based. As to conditions: in vivo, 672 h.
A short description of series [17]: Toxicity in male Sprague-Dawley rat assessed as change in mean corpuscular volume at 50 mg/kg/day, po administered for 4 weeks followed by 2 week recovery period (Rvb =57.5 +/- 2.0 fL). It counts as organism-based. As to conditions: in vivo, 672 h.
Series [18] can be described thus: Toxicity in female Sprague-Dawley rat assessed as change in mean corpuscular hemoglobin at 50 mg/kg/day, po administered for 4 weeks followed by 2 week recovery period (Rvb =18.5 +/- 0.6 pg). The class given is organism-based. As to conditions: in vivo, 672 h.
Series [19] is described as follows: Toxicity in female Sprague-Dawley rat assessed as change in hemoglobin count at 50 mg/kg/day, po administered for 4 weeks followed by 2 week recovery period (Rvb =136 +/- 7 g/L). The class given is organism-based. The conditions noted are these: in vivo, 672 h.
The nature of series [20]: Toxicity in male Sprague-Dawley rat assessed as change in hemoglobin count at 50 mg/kg/day, po administered for 4 weeks followed by 2 week recovery period (Rvb =144 +/- 5 g/L). The conditions noted are these: in vivo, 672 h. It counts as organism-based.
Series [21] can be described thus: Toxicity in female Sprague-Dawley rat assessed as change in platelet count at 150 mg/kg/day, po administered for 4 weeks followed by 2 week recovery period (Rvb =1051 +/- 122 10^9/L). The class given is organism-based. The conditions noted are these: in vivo, 672 h.
Series [22] is described as follows: Toxicity in male Sprague-Dawley rat assessed as change in neutrophil level at 150 mg/kg/day, po administered for 4 weeks followed by 2 week recovery period (Rvb =15.9 +/- 3.4 %). It counts as organism-based. As to conditions: in vivo, 672 h.
Series [23] can be described thus: Toxicity in female Sprague-Dawley rat assessed as change in lymphocyte level at 150 mg/kg/day, po administered for 4 weeks followed by 2 week recovery period (Rvb =76.9 +/- 4.6 %). The class given is organism-based. The conditions noted are these: in vivo, 672 h.
A short description of series [24]: Toxicity in male Sprague-Dawley rat assessed as change in mean platelet volume at 450 mg/kg/day, po administered for 4 weeks followed by 2 week recovery period (Rvb =7.0 +/- 0.4 fL). The conditions noted are these: in vivo, 672 h. It counts as organism-based.
Series [25] is described as follows: Toxicity in male Sprague-Dawley rat assessed as change in mean corpuscular volume at 450 mg/kg/day, po administered for 4 weeks followed by 2 week recovery period (Rvb =57.5 +/- 2.0 fL). The conditions noted are these: in vivo, 672 h. The class given is organism-based.
Series [26] is described as follows: Toxicity in male Sprague-Dawley rat assessed as change in mean corpuscular hemoglobin at 450 mg/kg/day, po administered for 4 weeks followed by 2 week recovery period (Rvb =18.3 +/- 0.4 pg). The class given is organism-based. As to conditions: in vivo, 672 h.

Sequence of Cytochrome P450 2C9 (P11712 whole entry): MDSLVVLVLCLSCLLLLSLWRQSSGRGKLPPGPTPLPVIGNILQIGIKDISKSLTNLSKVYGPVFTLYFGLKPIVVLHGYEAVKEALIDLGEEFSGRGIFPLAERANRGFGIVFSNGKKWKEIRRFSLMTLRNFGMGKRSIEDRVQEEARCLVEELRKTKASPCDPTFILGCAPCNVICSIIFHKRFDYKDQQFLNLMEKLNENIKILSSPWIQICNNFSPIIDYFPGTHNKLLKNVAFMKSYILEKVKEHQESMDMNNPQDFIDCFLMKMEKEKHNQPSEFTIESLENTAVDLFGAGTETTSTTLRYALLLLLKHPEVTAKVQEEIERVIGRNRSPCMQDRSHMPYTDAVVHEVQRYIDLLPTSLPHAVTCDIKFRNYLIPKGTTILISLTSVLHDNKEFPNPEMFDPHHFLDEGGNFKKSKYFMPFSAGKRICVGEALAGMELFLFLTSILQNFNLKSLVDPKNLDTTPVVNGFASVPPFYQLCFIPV

As for `CC(=O)NC[C@@H]1OC(=O)N2c3cc(F)c(N4CC[S+]([O-])CC4)cc3OC[C@@H]12`, the Activity entry in [1] is reported as “Non-Toxic”.

Broadly, the IC50 is the point on the concentration scale where inhibition reaches its midpoint. A low value points to greater potency in that assay. Compound `CC(=O)NC[C@@H]1OC(=O)N2c3cc(F)c(N4CCSCC4)cc3OC[C@@H]12` showed an IC50 at Cytochrome P450 2C9 of over 50 µM. Moreover, the Activity in [2] is listed as 21.25 g; in series [3] it was “Non-Toxic”; in series [4], “Non-Toxic”; in [5], “Non-Toxic”; in [6], “Non-Toxic”; in series [7], “Non-Toxic”. The Activity entry in series [8] was “Non-Toxic”; in [9] it was “Non-Toxic”; in series [10], “Non-Toxic”; in series [11] it was “Non-Toxic”; in [12], 6.22 10^9/L; in series [13] it was 6.85 10^12/L. The Activity in [14] is 955 10^9/L; in [15], 7.1 fL; in [16], 56.5 fL; in series [17], 59.7 fL; in series [18], 18.5 pg; in series [19], 126 g/L. The Activity in series [20] is reported as 136 g/L; in [21], 787 10^9/L; in series [22], 17%; in [23], 83%; in [24] it was 6.9 fL; in [25], 58.7 fL. The Activity in series [26] was found to be 18.7 pg.

Values taken from ChEMBL document CHEMBL4725282, “Discovery of a Conformationally Constrained Oxazolidinone with Improved Safety and Efficacy Profiles for the Treatment of Multidrug-Resistant Tuberculosis” (J Med Chem, 2020).
